For test [1], the system named is A-431. Put plainly: Cytotoxicity against human A431 cells after 96 hrs by MTT assay. The format is functional, cell-based. Particulars: A-431, 96 h. The method, boiled down:
(§1)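 Adherent cells were grown at 37 °C in 5% CO2 in DMEM or MEM with 10% FBS, L-glutamine, nonessential amino acids and hydrocortisone, then seeded to 30–40% confluence. Compounds were dissolved in water at up to 100 μM, serially diluted tenfold and added for 96 h of continuous exposure. MTT absorbance was read at 570 nm, and IC50 was taken from dose–response analysis.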
A general note: Tetrazolium dyes change colour on reduction, which living cells bring about.

Test [2] has as its system MCF7. Put plainly: Cytotoxicity against human MCF7 cells after 96 hrs by MTT assay. The format is functional, cell-based. Particulars: MCF7, 96 h. The method, boiled down:
as §1

Test [3] in a line: Selectivity ratio of deltaTm for GC-rich FAM-GCGCAGATTTTCTGCGC-TAMRA DNA (unknown origin) to deltaTm for AT-rich FAM-TATAAGATTTTCTTATA-TAMRA DNA (unknown origin). The gist of the method:
(§2)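 Fam/Tamra-labelled hairpins, 400 nM in 50 mM potassium cacodylate pH 7.4, annealed at 85 °C for 5 min, cooled over 5 h, then mixed 1:1 with ligand diluted from DMSO stock; ligand 1 μM, 24 h incubation. Fluorescence (excitation 450−495, emission 515−545 nm) read every 0.5 °C from 30−100 °C; Tm from first-derivative maximum of smoothed curves, ΔTm versus blank.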

Test [4] relates to MDA-MB-231. Put plainly: Cytotoxicity against human MDA-MB-231 cells after 96 hrs by MTT assay. The following applies: MDA-MB-231, 96 h. Type of test: functional, cell-based. The method, boiled down:
as §1

Test [5] can be described thus: Binding affinity to GC-rich FAM-GCGCAGATTTTCTGCGC-TAMRA DNA (unknown origin) assessed as change in melting temperature at 1 uM by FRET assay. The gist of the method: as §2
The nature of test [6]: Cytotoxicity against human primary CLL cells after 96 hrs by annexin V/propidium iodide staining-based FACS flow cytometric analysis. Type of test: functional, cell-based. The gist of the method:
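Freshly isolated peripheral blood CLL cells at 1 × 10^6/mL were cultured in RPMI with penicillin, streptomycin and 10% FCS at 37 °C in 5% CO2. Serial dilutions of compound from DMSO stocks were added, with drug-free control cultures. Apoptosis was measured by annexin V/propidium iodide flow cytometry, in duplicate. LD50 came from sigmoidal curves of log concentration against percentage apoptosis.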
Background: Flow cytometry measures light scatter and fluorescence of single cells or particles in a stream.

A short description of test [7]: Binding affinity to AT-rich FAM-TATAAGATTTTCTTATA-TAMRA DNA (unknown origin) assessed as change in melting temperature at 1 uM by FRET assay. The method, boiled down:
as §2

Test [8] has as its system MIA PaCa-2. The test is described as follows: Cytotoxicity against human MIAPaCa2 cells after 96 hrs by MTT assay. The format is functional, cell-based. Particulars: MIA PaCa-2, 96 h. The gist of the method: as §1
Test [9] concerns A549. The test is described as follows: Cytotoxicity against human A549 cells after 96 hrs by MTT assay. Type of test: functional, cell-based. The following applies: A549, 96 h. The gist of the method: as §1
Test [10] concerns WI-38. The test is described as follows: Cytotoxicity against human WI38 cells after 96 hrs by MTT assay. The format is cell-based. The following applies: WI-38, 96 h. The method, boiled down:
as §1

Test [11] has as its system A2780. Put plainly: Cytotoxicity against human A2780 cells after 96 hrs by MTT assay. The following applies: A2780, 96 h. Type of test: functional, cell-based. The method, boiled down:
as §1

Test [12] is described as follows: Binding affinity to GC-rich GCGC-AGA-TTT-TCT-GCGC DNA (unknown origin) after 5 mins by HPLC-MS analysis (reference value: 12 %).
A short description of test [13]: Binding affinity to AT-rich TATA-AGA-TTT-TCT-TATA DNA (unknown origin) after 5 mins by HPLC-MS analysis (reference value: 70 %).

The structures appear in SMILES notation.

As for `COc1cc2c(cc1OCCCC(=O)O)N=C[C@@H]1CCCN1C2=O`, the IC50 in test [1] is 1090 nM; in test [2] it was 702 nM; in test [4] it was 1670 nM; in [6], more than 20000 nM; in test [8] it was 1560 nM; in test [9], 1500 nM. In addition, the half-inhibitory concentration (IC50) turned out to be 4660 nM in test [10] and 3760 nM in test [11]. Besides, the Ratio in test [3] was found to be 0.5. Also, the ΔTm in test [5] is 0.2 °C; in [7] it was 0.4 °C.

In the case of `COC(=O)c1cc(NC(=O)c2cc(NC(=O)CCCOc3cc4c(cc3OC)C(=O)N3CCC[C@H]3C=N4)cn2C)cn1C`, the IC50 in test [1] was determined as 0.55 nM; in test [2] it was 0.32 nM; in test [4] it was 0.12 nM; in [6], 1.3 nM; in test [8], 2.4 nM; in [9], 6.1 nM. The IC50 in test [10] was found to be 41.3 nM; in test [11], 0.57 nM. The Activity is 12% in test [12] and 70% in [13]. In addition, the Ratio in test [3] was 0.15. In addition, the values for the ΔTm in test [5] and in test [7] were 1.1 °C and 7.4 °C, respectively.

With `COC(=O)c1cc(-c2ccc(NC(=O)CCCOc3cc4c(cc3OC)C(=O)N3CCC[C@H]3C=N4)cc2)cn1C`, the IC50 in [1] stood at 2.31 nM; in [2], 1.91 nM; in test [4], 2.11 nM; in [6] it was 6.2 nM; in test [8] it was 1.2 nM; in test [9], 7.5 nM. For the same compound, the IC50 in test [10] was determined as 160 nM; in test [11] it was 1.87 nM. The Activity was found to be 67% in test [12] and 3% in [13]. In test [3], the Ratio came out at 13. For the same compound, the figures for the thermal shift (ΔTm) in test [5] and in test [7] were 3.9 °C and 0.3 °C, respectively.

Consider `COC(=O)c1nc(NC(=O)c2cc(NC(=O)c3cc(-c4ccc(NC(=O)CCCOc5cc6c(cc5OC)C(=O)N5CCC[C@H]5C=N6)cc4)cn3C)cn2C)cn1C`, for which the IC50 came out at 0.064 nM in [1]; 0.075 nM in test [2]; 0.015 nM in test [4]; 0.037 nM in test [6]; 0.25 nM in [8]; 0.45 nM in test [9]. Besides, the results for the IC50 in test [10] and in test [11] were 65.6 nM and more than 20000 nM, respectively. Besides, the Ratio in [3] was 1.7. Further, the ΔTm in test [5] stood at 5.8 °C; in test [7], 3.4 °C.

For the compound `COC(=O)c1cc(-c2ccc(N)cc2)cn1C`, the IC50 in test [1], in test [2], in [4], in [6], in [8] and in test [9] was more than 20000 nM each time. For the same compound, the IC50 in test [10] and in test [11] was more than 20000 nM each time.

With `COC(=O)c1cc(NC(=O)c2cc(-c3ccc(NC(=O)CCCOc4cc5c(cc4OC)C(=O)N4CCC[C@H]4C=N5)cc3)cn2C)cn1C`, the IC50 was 4.6 nM in test [1]; 1.7 nM in [2]; 2.7 nM in [4]; 2.1 nM in [6]; 0.34 nM in test [8]; 0.019 nM in test [9]. Also, the IC50 in [10] was 426 nM; in test [11], 0.96 nM. For the same compound, the Ratio in test [3] was 1.48. In addition, the thermal shift (ΔTm) in test [5] was found to be 3.1 °C; in test [7], 2.1 °C.

On to `COC(=O)c1cc(NC(=O)c2cc(NC(=O)c3cc(-c4ccc(NC(=O)CCCOc5cc6c(cc5OC)C(=O)N5CCC[C@H]5C=N6)cc4)cn3C)cn2C)cn1C`, for which the IC50 worked out at 0.86 nM in test [1]; 0.31 nM in [2]; 0.59 nM in test [4]; 0.96 nM in test [6]; 0.31 nM in test [8]; 2.3 nM in [9]. Further, the results for the IC50 in test [10] and in test [11] were 41.3 nM and 0.24 nM, respectively. In [3], the Ratio amounted to 1.34. The ΔTm in test [5] turned out to be 4.3 °C; in test [7] it was 3.2 °C.

With `COC(=O)c1cc(-c2ccc(NC(=O)c3cc(-c4ccc(NC(=O)CCCOc5cc6c(cc5OC)C(=O)N5CCC[C@H]5C=N6)cc4)cn3C)cc2)cn1C`, the IC50 was 2.91 nM in [1]; 0.9 nM in test [2]; 0.46 nM in test [4]; 4.7 nM in [6]; 0.35 nM in [8]; 0.54 nM in test [9]. Besides, the IC50 was determined as 159 nM in test [10] and 0.56 nM in test [11]. Moreover, the Ratio in test [3] turned out to be 3.6. Besides, the ΔTm in [5] was 3.6 °C; in test [7], 0.8 °C.

For the compound `CCOC(=O)c1nc(NC(=O)c2cc(-c3ccc(NC(=O)CCCOc4cc5c(cc4OC)C(=O)N4CCC[C@H]4C=N5)cc3)cn2C)cn1C`, the IC50 came to 0.19 nM in test [1]; 0.37 nM in test [2]; 0.45 nM in test [4]; 3 nM in [6]; 0.11 nM in test [8]; 0.47 nM in [9]. In addition, the half-maximal inhibitory concentration (IC50) in [10] was 1240 nM; in [11], 0.15 nM. For the same compound, in test [3], the Ratio is 5.6. The ΔTm in test [5] was found to be 2.8 °C; in test [7], 0.5 °C.

What is called IC50 is the point on the concentration scale where inhibition reaches its midpoint. High values mean lower potency, low ones higher potency. The term ΔTm denotes the shift of the melting midpoint relative to a reference.
